In test [1] the target is T1, UCHL5 (Homo sapiens, UniProt Q9Y5K5).
T1 sequence (Q9Y5K5 1-329): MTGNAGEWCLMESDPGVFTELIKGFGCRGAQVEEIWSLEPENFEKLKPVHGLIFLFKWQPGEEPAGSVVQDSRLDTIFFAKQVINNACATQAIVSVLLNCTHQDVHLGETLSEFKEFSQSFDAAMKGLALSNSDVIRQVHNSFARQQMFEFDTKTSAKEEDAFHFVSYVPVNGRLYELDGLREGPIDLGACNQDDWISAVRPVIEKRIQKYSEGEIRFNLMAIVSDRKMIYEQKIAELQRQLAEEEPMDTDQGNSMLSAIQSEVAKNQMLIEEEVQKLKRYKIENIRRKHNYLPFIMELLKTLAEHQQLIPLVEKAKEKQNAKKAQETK
The experiment in a line: in vitro DUB assay with purified UCHL5 and Ub-rhodamine 110. The class given is biochemical.

The target of test [2] is T1, UCHL5. It is filed as biochemical. Particulars: MDA-MB-231 lysate pre-incubated 30 min, Ub-VS 1 μM. An outline of the steps:
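Lysate (20 μg protein) was pre-incubated with test compound at RT, then Ub-VS was added for 11 min at RT. After SDS quench and 12% SDS-PAGE, blots were probed for UCHL5 band shift and β-actin. Two independent experiments were run.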

Each structure is given as a SMILES string.

As to `CC(C(=O)O)c1ccc(C(=O)c2cccc(-c3ccccc3C(=O)O)c2)s1` (stereo not drawn) [TAA1], in test [1] (TAA1 vs TA), the “improvement of IC50 compared to TA” value is listed as “ca. 33 fold”.

With `Nc1ccc(-c2cn(Cc3cc(C(=O)O)cc(-c4cccc(C(=O)O)c4)c3)nn2)cc1` [TAB2], the “concentrations inhibiting UCHL5/Ub-VS conjugation” value in test [2] is 25 to 50 µM. In test [1] (TAB2 vs TAB1), the “improved potency versus TAB1” value was “ca. 2.5 fold”.

These data come from paper PMC7880549 (Bioorganic & medicinal chemistry, 2020).
